Only some compounds are listed: those with a hit (about 2.5% of all), similar ones and a draw of the others.
ABHD4 inh – inhibitors of mouse ABHD4. Q8VD66. purified mABHD4, FP-Rh probe fluorescence polarization. inhibition, % at 8.92 µM. 370,000 compounds, 0.54% hits;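 active means inhibition exceeding the mean over every tested compound plus 3 SD, cut at about 30% in these data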
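Assay system: mABHD4 protein; medium: HEPES pH 7.0, NaCl, Pluronic buffer; dosing: 8.92 µM, single dose; schedule: 45 min + 60 min at 25 °C; signal: FP readout, ex 525 nm / em 598 nm; read-out: normalized percent inhibition of probe labeling; repeats: single replicate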
TCR CD3 inh – human TCR-CD3 binding inhibition; TAMRA-labeled TCR probe fluorescence, biochemical; inhibition, % at 9.4 µM; 360,000 compounds, 0.37% hits; AID 651800; in the data active means inhibition above about 19%;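 further: recombinant mutant TCR 2C K166C tagged with TAMRA read by polarization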
HTRA1 inhibitor – blocks human HTRA1 serine peptidase; Q92743; recombinant HTRA1, FP-rhodamine activity-based probe, fluorescence polarization; inhibition, % at 5.96 µM; 340,000 compounds, 0.5% hits; AID 504803; in the data active means inhibition above about 36%
SIAE inh – blocks human sialic acid acetylesterase. 370,000 compounds, 0.69% hits. SIAE FP-Rh probe binding, fluorescence polarization. inhibition, % at 9.66 µM. Q9HAT2;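 active means inhibition above a cutoff: mean of compounds within the control limits plus 3 SD of those, cut at about 17% in these data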
PRMT1 FP inh – inhibitors of human PRMT1; Q99873; recombinant PRMT1, activity-based probe fluorescence polarization; inhibition, % at 2.79 µM; 370,000 compounds, 1.3% hits;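 active means inhibition above about 21% made by adding two undisclosed values, limit read from the data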
Target sequence (Q99873 whole entry, looked up): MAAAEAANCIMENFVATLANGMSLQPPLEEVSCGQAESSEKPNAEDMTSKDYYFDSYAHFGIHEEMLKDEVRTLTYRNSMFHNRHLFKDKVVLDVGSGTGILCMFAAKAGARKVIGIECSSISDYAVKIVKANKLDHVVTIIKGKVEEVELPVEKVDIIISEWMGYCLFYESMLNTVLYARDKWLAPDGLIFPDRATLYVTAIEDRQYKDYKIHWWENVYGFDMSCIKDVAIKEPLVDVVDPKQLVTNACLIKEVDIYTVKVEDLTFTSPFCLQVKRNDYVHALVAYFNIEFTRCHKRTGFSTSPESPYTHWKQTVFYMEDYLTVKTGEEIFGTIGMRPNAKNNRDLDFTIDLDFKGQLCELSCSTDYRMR
PRMT1 inh conf – PRMT1 (human) inhibition, FP confirmation; shares compounds with PRMT1 FP inh; recombinant His-PRMT1, activity-based probe fluorescence polarization; inhibition, % at 2.79 µM; 3,300 compounds, 42% hits; AID 687036;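 active means mean inhibition across replicates above the hit cutoff derived for the earlier primary screen, cut at about 22% in these data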
Of the large screens only hits and unclear results are named; the others gave an inactive call (follow-up assays come after a bar, where shown).

N#Cc1cc2c([nH]c1=S)CCCCCC2	PRMT1 FP inh 25.7 | PRMT1 inh conf inactive
COc1cccc(-c2nc(SC)nc3sc(C(=O)NC(C)(C)C)c(N)c23)c1	PRMT1 FP inh 25 | PRMT1 inh conf inactive
Cc1ccc(NC(=O)CN2C(=O)N/C(=C/c3ccc(C)o3)C2=O)cc1	PRMT1 FP inh 75.5 | PRMT1 inh conf inactive
Cc1cc(C)nc(Sc2ncnc(N)c2[N+](=O)[O-])n1	PRMT1 FP inh 46.9 | PRMT1 inh conf inactive
COc1cc(OC)cc(C(=O)/C=C2\Sc3ccccc3N2C)c1	none
Cc1ccc(N2C(=O)/C(=C\c3ccco3)SC2=S)cc1	none
COc1ccc(Cc2c(-c3ccco3)nc3ccc(Cl)cn23)c(C)c1	PRMT1 FP inh 27 (no result: HTRA1 inhibitor) | PRMT1 inh conf inactive
Cc1c(N2C(=O)/C(=C/C3CC=CCC3)SC2=S)c(=O)n(-c2ccccc2)n1C (centres undefined)	PRMT1 FP inh 38.6 (no result: HTRA1 inhibitor) | PRMT1 inh conf 25.9
COC(=O)[C@]12CCCCC=C1N(Cc1ccc(OC)cc1)C(=O)[C@@H]2CC(=O)NCc1cccs1	none (no result: TCR CD3 inh, HTRA1 inhibitor)
S=c1[nH]c2cnc(Cl)nc2[nH]1	PRMT1 FP inh 43 | PRMT1 inh conf 34
CCOC(=O)C1=C(Cc2ccc(C)cc2)C(=O)c2ccccc2C1=O	PRMT1 FP inh 92.1 (no result: HTRA1 inhibitor) | PRMT1 inh conf 27.3
COC(=O)C1CN(Cc2ccc(OC)cc2)CCS(=O)(=O)N1Cc1ccc(F)cc1 (centres undefined)	none (no result: TCR CD3 inh, HTRA1 inhibitor)
O=C(C1=NN[C@@H]2C(=O)N(c3cccc(F)c3)C(=O)[C@H]12)c1cnccn1	PRMT1 FP inh 36 (no result: HTRA1 inhibitor) | PRMT1 inh conf inactive
CCOc1ccccc1NC(=O)C(NCCN(C)C)c1ccccc1 (centres undefined)	none
C[C@@H]1COc2cc(Br)ccc2S(=O)(=O)N1Cc1cn(Cc2ccc(F)cc2)nn1	none (no result: TCR CD3 inh, HTRA1 inhibitor)
Cc1ccc(CNC[C@@]23CO[C@H](c4ccc(Cl)cc4)N2[C@@H](c2ccc(Cl)cc2)SC3)o1	none (no result: TCR CD3 inh, HTRA1 inhibitor)
Cc1cccc(NC2=C/C(=N/S(=O)(=O)c3cccs3)c3ccccc3C2=O)c1	none
c1cn2cc(-c3ccc4c(c3)OCO4)nc2s1	PRMT1 FP inh 35 | PRMT1 inh conf 46
CC(C)C(c1nnnn1Cc1ccc(F)cc1)N1CCN(c2ccc(O)cc2)CC1 (centres undefined)	PRMT1 FP inh 27.6 (no result: HTRA1 inhibitor) | PRMT1 inh conf inactive
NNc1cc([N+](=O)[O-])cc2c1C(=O)N(Cc1ccccc1)S2=O (centres undefined)	PRMT1 FP inh 26 | PRMT1 inh conf inactive
COc1ccc(CN2C[C@H](COCc3ccccc3)Oc3cccc(F)c3S2(=O)=O)cc1	none (no result: HTRA1 inhibitor)
Cc1ccc(CN2CCCCC(NC(=O)c3ccccc3C)C2=O)cc1 (centres undefined)	none (no result: TCR CD3 inh, HTRA1 inhibitor)
COc1ccc(C(=O)NC(=O)CSc2nc3nc(C)cc(C)n3n2)cc1	PRMT1 FP inh 27.2 | PRMT1 inh conf inactive
NC(=S)Nc1ccc(F)c(F)c1F	none
NC(=O)NC(=O)CC1S/C(=N/N=C2\CSC(=O)N2)NC1=O (centres undefined)	PRMT1 FP inh 45 | PRMT1 inh conf 33
O=C1/C(=C\c2ccco2)NC(=S)N1c1ccccc1	PRMT1 FP inh 45 | PRMT1 inh conf 51
O=C(CCN1C(=O)/C(=C/c2ccco2)SC1=S)Nc1ccc(C(=O)O)c(O)c1	PRMT1 FP inh 39 | PRMT1 inh conf 30
Cc1cccc(NC(=O)CN2C(=O)N/C(=C\c3ccc(-c4cccc(C(=O)O)c4)o3)C2=O)c1	PRMT1 FP inh 26.9 | PRMT1 inh conf inactive
CS(=O)(=O)c1cc([N+](=O)[O-])c(Sc2nc3ccccc3[nH]2)c([N+](=O)[O-])c1	PRMT1 FP inh 55.9 | PRMT1 inh conf 70.2
CCN1CCN(C(=S)c2ccc(OCC(=O)NCc3ccccc3)cc2)CC1	PRMT1 FP inh 27 | PRMT1 inh conf 38
Cc1cccc(-c2cccc3c4c([nH]c23)[C@@H]2C[C@H](N(C)C(=O)c3ccccc3C)[C@H]([C@H](C)O)C(=O)N2CC4)c1	none (no result: TCR CD3 inh, HTRA1 inhibitor)
CN(C)CCCN1C(=O)c2cccc3c(Br)ccc(c23)C1=O	PRMT1 FP inh 38 | PRMT1 inh conf inactive
NC(=S)NN=Cc1ccc(-c2ccc(S(=O)(=O)Nc3ncccn3)cc2)o1	PRMT1 FP inh 31.9 | PRMT1 inh conf inactive
OCC(CCc1c[nH]c2ccccc12)c1c[nH]c2ccccc12 (centres undefined)	none (no result: HTRA1 inhibitor)
CCOc1ccccc1N1C(=O)CC(Sc2n[nH]c(-c3ccccc3)n2)C1=O (centres undefined)	PRMT1 FP inh 72.7 | PRMT1 inh conf 77.9
Cc1ccccc1N1CCN(C(=S)c2ccc(-c3cccc([N+](=O)[O-])c3)o2)CC1	none

Screening results (PubChem)
